For 27 molecules, IC50 results are on record in ChEMBL document CHEMBL1143164, “Synthesis and structure-activity relationships of ring-opened 17-hydroxywortmannins: potent phosphoinositide 3-kinase inhibitors with improved properties and anticancer efficacy” (J Med Chem, 2008).

Experiment [1] addresses Phosphatidylinositol 4,5-bisphosphate 3-kinase catalytic subunit alpha isoform (Homo sapiens, UniProt P42336). The experiment is described as follows: Inhibition of PI3K expressed in Escherichia coli by microtiter plate-based fluorescence polarization assay. The method, boiled down: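 Fluorescence polarization assay of PI3K activity with PIP2 substrate. Reactions contained 20 mM Hepes pH 7.5, 2 mM MgCl2, 0.05% CHAPS, 0.01% βME, 20 µM PIP2 and 25 µM ATP, and ran 15–30 min at room temperature. They were stopped with buffer holding 10 nM TAMRA-labeled probe and 40 nM GST-GRP1 (E. coli-expressed detector), then incubated 1–2 h before FP readout.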
In general terms: Polarisation of emitted light reports the rotation of a fluorescent probe.

The target of experiment [2] is Serine/threonine-protein kinase mTOR (Homo sapiens, UniProt P42345). The experiment is described as follows: Inhibition of mTOR.
The subject of another experiment is LNCaP. The experiment is described as follows: Growth inhibition of human LNCap cells. Type of experiment: functional, cell-based.

Chain of Phosphatidylinositol 4,5-bisphosphate 3-kinase catalytic subunit alpha isoform (P42336 whole entry, canonical isoform): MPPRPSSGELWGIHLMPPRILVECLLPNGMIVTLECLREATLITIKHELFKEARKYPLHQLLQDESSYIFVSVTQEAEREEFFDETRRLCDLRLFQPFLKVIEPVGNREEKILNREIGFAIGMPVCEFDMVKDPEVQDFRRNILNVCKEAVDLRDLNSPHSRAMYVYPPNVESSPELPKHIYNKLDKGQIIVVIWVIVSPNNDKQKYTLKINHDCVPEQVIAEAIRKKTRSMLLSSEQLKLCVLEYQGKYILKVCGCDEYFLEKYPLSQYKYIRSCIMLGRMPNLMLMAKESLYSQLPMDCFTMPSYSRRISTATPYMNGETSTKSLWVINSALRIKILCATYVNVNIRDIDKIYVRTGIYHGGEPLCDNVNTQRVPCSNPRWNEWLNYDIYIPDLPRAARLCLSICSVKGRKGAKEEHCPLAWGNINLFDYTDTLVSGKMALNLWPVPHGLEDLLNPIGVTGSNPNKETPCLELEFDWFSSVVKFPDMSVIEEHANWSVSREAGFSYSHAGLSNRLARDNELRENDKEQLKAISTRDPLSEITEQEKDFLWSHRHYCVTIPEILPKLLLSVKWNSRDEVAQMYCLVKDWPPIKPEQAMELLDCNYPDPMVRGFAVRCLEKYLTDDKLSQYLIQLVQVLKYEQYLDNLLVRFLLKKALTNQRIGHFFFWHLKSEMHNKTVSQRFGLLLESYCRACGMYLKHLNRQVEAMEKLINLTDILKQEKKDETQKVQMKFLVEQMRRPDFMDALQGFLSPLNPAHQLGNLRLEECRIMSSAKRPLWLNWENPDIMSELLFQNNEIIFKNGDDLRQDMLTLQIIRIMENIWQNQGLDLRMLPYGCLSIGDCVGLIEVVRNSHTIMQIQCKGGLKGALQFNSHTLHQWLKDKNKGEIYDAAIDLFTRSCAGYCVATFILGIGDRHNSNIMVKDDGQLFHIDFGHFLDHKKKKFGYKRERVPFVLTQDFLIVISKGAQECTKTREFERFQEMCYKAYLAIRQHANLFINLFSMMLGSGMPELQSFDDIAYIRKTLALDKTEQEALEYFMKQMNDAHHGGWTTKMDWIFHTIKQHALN

Consider `COC[C@H]1OC(=O)/C(=C/N2CCN(c3ccccc3)CC2)C2=C(O)C(=O)C3=C([C@H](OC(C)=O)C[C@]4(C)[C@@H](O)CC[C@@H]34)[C@]21C`, for which the IC50 is 56 nM in experiment [1], 692 nM in experiment [2] and 953 nM in the experiment on LNCaP.
On the same counts, the results for `COC[C@H]1OC(=O)/C(=C/N2CCOCC2)C2=C(O)C(=O)C3=C([C@H](OC(C)=O)C[C@]4(C)[C@@H](O)CC[C@@H]34)[C@]21C` are 37 nM, 831 nM and 966 nM.
On the same counts, the results for `COC[C@H]1OC(=O)/C(=C/N(CCC#N)Cc2ccccc2)C2=C(O)C(=O)C3=C([C@H](OC(C)=O)C[C@]4(C)[C@@H](O)CC[C@@H]34)[C@]21C` are 444 nM, above 1690 nM and 144 nM.
On the same counts, the results for `COC[C@H]1OC(=O)/C(=C/N2CCN(CCN3CCOCC3)CC2)C2=C(O)C(=O)C3=C([C@H](OC(C)=O)C[C@]4(C)[C@@H](O)CC[C@@H]34)[C@]21C` are 78 nM, 619 nM and 794 nM.
As for `COC[C@H]1OC(=O)/C(=C/N(C)C2CCN(C)C2)C2=C(O)C(=O)C3=C([C@H](OC(C)=O)C[C@]4(C)[C@@H](O)CC[C@@H]34)[C@]21C` (stereo partly specified), the IC50 in experiment [1] was 127 nM; in experiment [2], 1210 nM; in the experiment with LNCaP, 1010 nM.
`COC[C@H]1OC(=O)/C(=C/N2CCN(C3CCN(C)CC3)CC2)C2=C(O)C(=O)C3=C([C@H](OC(C)=O)C[C@]4(C)[C@@H](O)CC[C@@H]34)[C@]21C`: the 50% inhibitory concentration (IC50) in experiment [1] worked out at 91 nM; in experiment [2] it was 961 nM; in the experiment with LNCaP, 782 nM.
For `COC[C@H]1OC(=O)/C(=C/N2CCC(=O)CC2)C2=C(O)C(=O)C3=C([C@H](OC(C)=O)C[C@]4(C)[C@@H](O)CC[C@@H]34)[C@]21C`, in that order: 60 nM, 960 nM and 699 nM.
On to `CCN(/C=C1/C(=O)O[C@H](COC)[C@@]2(C)C1=C(O)C(=O)C1=C2[C@H](OC(C)=O)C[C@]2(C)[C@@H](O)CC[C@@H]12)CCCN(C)C`, for which the IC50 in experiment [1] amounted to 12 nM; in experiment [2], 3570 nM; with LNCaP it was 535 nM.
`COC[C@H]1OC(=O)/C(=C/N2CCN(CCCN(C)C)CC2)C2=C(O)C(=O)C3=C([C@H](OC(C)=O)C[C@]4(C)[C@@H](O)CC[C@@H]34)[C@]21C`: the values for the IC50 (in experiment [1]; in experiment [2]; in the experiment with LNCaP) were 38 nM, 249 nM and 831 nM, respectively.
For `COC[C@H]1OC(=O)/C(=C/N2CCC(N3CCCCC3)CC2)C2=C(O)C(=O)C3=C([C@H](OC(C)=O)C[C@]4(C)[C@@H](O)CC[C@@H]34)[C@]21C`, in that order: 63 nM, 568 nM and 1500 nM.
In the case of `COC[C@H]1OC(=O)/C(=C/N2CCCC2)C2=C(O)C(=O)C3=C([C@H](OC(C)=O)C[C@]4(C)[C@@H](O)CC[C@@H]34)[C@]21C`, the figures for the IC50 (in experiment [1]; in experiment [2]; in the experiment on LNCaP) were 496 nM, above 20000 nM and 257 nM, respectively.
For `CCN/C=C1/C(=O)O[C@H](COC)[C@@]2(C)C1=C(O)C(=O)C1=C2[C@H](OC(C)=O)C[C@]2(C)[C@@H](O)CC[C@@H]12`, in that order: above 10000 nM, above 20000 nM and 7070 nM.
On the same counts, the results for `COC[C@H]1OC(=O)/C(=C/N(CCCN(C)C)C(C)(C)C)C2=C(O)C(=O)C3=C([C@H](OC(C)=O)C[C@]4(C)[C@@H](O)CC[C@@H]34)[C@]21C` are 9.6 nM, 816 nM and 919 nM.
Consider `COC[C@H]1OC(=O)/C(=C/N2CCN(Cc3ccccc3)CC2)C2=C(O)C(=O)C3=C([C@H](OC(C)=O)C[C@]4(C)[C@@H](O)CC[C@@H]34)[C@]21C`, for which the concentration for half-maximal inhibition (IC50) in experiment [1] worked out at 87 nM; in experiment [2], 890 nM; in the experiment with LNCaP it was 1650 nM.
Consider `COC[C@H]1OC(=O)/C(=C/N(CCO)CCO)C2=C(O)C(=O)C3=C([C@H](OC(C)=O)C[C@]4(C)[C@@H](O)CC[C@@H]34)[C@]21C`, for which the figures for the IC50 (in experiment [1]; in experiment [2]; in the experiment with LNCaP) were 918 nM, above 18700 nM and 131 nM, respectively.
On the same counts, the results for `COC[C@H]1OC(=O)/C(=C/N(CCCN(C)C)CCCN(C)C)C2=C(O)C(=O)C3=C([C@H](OC(C)=O)C[C@]4(C)[C@@H](O)CC[C@@H]34)[C@]21C` are 22 nM, 3560 nM and 259 nM.
Turning to `COC[C@H]1OC(=O)/C(=C/N2CCCCC2)C2=C(O)C(=O)C3=C([C@H](OC(C)=O)C[C@]4(C)[C@@H](O)CC[C@@H]34)[C@]21C`, the figures for the concentration for half-maximal inhibition (IC50) (in experiment [1]; in experiment [2]; in the experiment with LNCaP) were 104 nM, 1800 nM and 1550 nM, respectively.
On the same counts, the results for `CCN(/C=C1/C(=O)O[C@H](COC)[C@@]2(C)C1=C(O)C(=O)C1=C2[C@H](O)C[C@]2(C)[C@@H](O)CC[C@@H]12)CC` are 7850 nM, above 20000 nM and 710 nM.
On to `COC[C@H]1OC(=O)/C(=C/N(C)CCCN(C)C)C2=C(O)C(=O)C3=C([C@H](O)C[C@]4(C)[C@@H](O)CC[C@@H]34)[C@]21C`, for which the IC50 in experiment [1] is 638 nM; in experiment [2], above 20000 nM; with LNCaP, 2340 nM.
On to `COC[C@H]1OC(=O)/C(=C/N(C)CCCN2CCN(c3ccc(OC)cc3)CC2)C2=C(O)C(=O)C3=C([C@H](OC(C)=O)C[C@]4(C)[C@@H](O)CC[C@@H]34)[C@]21C`, for which the values for the half-inhibitory concentration (IC50) (in experiment [1]; in experiment [2]; in the experiment on LNCaP) were 15 nM, 1350 nM and 620 nM, respectively.
On the same counts, the results for `CCN(/C=C1/C(=O)O[C@H](COC)[C@@]2(C)C1=C(O)C(=O)C1=C2[C@H](OC(C)=O)C[C@]2(C)[C@@H](O)CC[C@@H]12)CCN(CC)CC` are 24 nM, 1480 nM and 1310 nM.
For `COC[C@H]1OC(=O)/C(=C/N(C)CCCN2CCOCC2)C2=C(O)C(=O)C3=C([C@H](OC(C)=O)C[C@]4(C)[C@@H](O)CC[C@@H]34)[C@]21C`, in that order: 24 nM, 2290 nM and 595 nM.
In the case of `CCCCN(C)/C=C1/C(=O)O[C@H](COC)[C@@]2(C)C1=C(O)C(=O)C1=C2[C@H](OC(C)=O)C[C@]2(C)[C@@H](O)CC[C@@H]12`, the figures for the 50% inhibitory concentration (IC50) (in experiment [1]; in experiment [2]; with LNCaP) were 635 nM, 8700 nM and 203 nM, respectively.
Turning to `CCN(/C=C1/C(=O)O[C@H](COC)[C@@]2(C)C1=C(O)C(=O)C1=C2[C@H](OC(C)=O)C[C@]2(C)[C@@H](O)CC[C@@H]12)CCN(C)C`, the half-maximal inhibitory concentration (IC50) in experiment [1] was determined as 5 nM; in experiment [2], 878 nM; with LNCaP, 1020 nM.
Take `COC[C@H]1OC(=O)/C(=C/N2CCC(C(=O)OC)CC2)C2=C(O)C(=O)C3=C([C@H](OC(C)=O)C[C@]4(C)[C@@H](O)CC[C@@H]34)[C@]21C`: the IC50 in experiment [1] amounted to 31 nM; in experiment [2], 1690 nM; with LNCaP, 506 nM.
Take `COC[C@H]1OC(=O)/C(=C/N(C)C(C)(C)C)C2=C(O)C(=O)C3=C([C@H](OC(C)=O)C[C@]4(C)[C@@H](O)CC[C@@H]34)[C@]21C`: the results for the half-maximal inhibitory concentration (IC50) (in experiment [1]; in experiment [2]; in the experiment with LNCaP) were 440 nM, 6500 nM and 189 nM, respectively.
For `COC[C@H]1OC(=O)/C(=C/N(C)CCN(C)C)C2=C(O)C(=O)C3=C([C@H](OC(C)=O)C[C@]4(C)[C@@H](O)CC[C@@H]34)[C@]21C`, in that order: 8.4 nM, 1470 nM and 751 nM.

By IC50 is commonly meant the concentration at which inhibition is half-maximal. Low values mean greater potency, high ones weaker potency.
